HIF act = HIF pathway transcriptional activation; activation, % at 7.5 µM (by protocol); actives 0.32% (n = 300,000); AID 1910; U2OS HRE-luciferase reporter, luminescence; normalized: DMSO 0%, desferrioxamine 100%;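 active = mean activation of at least 10% of the iron chelator positive control signal, with at least half of replicates also reaching 10%; inconclusive = mean and replicate majority disagree about reaching 10%; inactive = mean and most replicates under 10%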
CSC inhib = cancer stem cell inhibition. cancer stem cell-like cells viability, luminescence. inhibition, % at 7.5 µM. actives 1.1% (n = 300,000). AID 2717; in the data active = inhibition above about 75%; inconclusive = no clear call, values can overlap the other calls; tested in HMLE shEcad cells
SKKanGAS inh = blocks kanamycin growth of S. pyogenes SKKanGAS strain; actives 1.3% (n = 300,000); BacTiter-Glo, 6 h; inhibition, % at 7.5 µM;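 active = mean replicate score, as percent of positive control median, at least 50; inconclusive = mean below 50 but one replicate at or above 50; inactive = mean and every replicate below 50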;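 note: strain carries kanamycin resistance gene driven by streptokinase promoter and grows in 40 µg/ml kanamycin; loss of luminescence reflects streptokinase promoter inhibition or plain growth inhibition; 0% = median of DMSO wells and 100% = positive control at its reference dose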
Beta apoptosis = blocks beta cell apoptosis | INS-1E cytokine-induced death, ATP luminescence, 48 h; percent of positive-control rescue, neutral wells zero | protection from apoptosis, % (test concentration not listed) | actives 0.8% (n = 300,000) | AID 435005;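 active = Every replicate reaches about 75%, or at least half do and their mean reaches it too, limit read from the data; inconclusive = At least half of replicates reach the limit but their mean does not; inactive = Under half of replicates reach the limit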;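 note: 0% = cytokine-treated negative control wells and 100% = positive control rescue; higher means more ATP so stronger rescue from cytokine killing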
T cruzi inh = T. cruzi replication inhibition; T. cruzi beta-gal in NIH3T3, luminescence, 90 h; inhibition, % (test concentration not listed); actives 1.4% (n = 300,000);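 active = mean inhibition across valid replicates above about 55%, limit read from the data; inconclusive = mean below that limit but half or more replicates reach it; inactive = mean below it, under half of replicates reach it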;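 note: signal also drops with host cell toxicity which is not excluded here; 0% = plate median of DMSO wells and 100% = zero luminescence signal; higher percent means less beta-gal luminescence so fewer parasites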
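System – NIH/3T3 host cells with β-galactosidase reporter T. cruzi · Doses – single 50 nL compound addition per well in DMSO · Reagent – 5000 T. cruzi trypomastigotes/well · Medium – Low-serum DMEM with 2% FBS · Timing – ≥90 h infection period, 3 h prior cell attachment · Evaluation – parasite load inhibition, % · Technique – GalScreen luminescence, 60 min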
PfHsp90 set2 = inhibits growth of yeast expressing Plasmodium falciparum Hsp90. S. cerevisiae expressing PfHsp90, BacTiter-Glo ATP, 48 h; yeast lacking PDR1 and PDR3 efflux regulators. inhibition, % at 9.4 µM. actives 0.32% (n = 310,000);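 active = every replicate shows inhibition above about 80%, whatever the replicate mean, limit read from the data; inconclusive = mean inhibition reaches the set limit but some replicate falls short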;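 note: 0% = DMSO neutral controls and 100% = 20 µM radicicol positive controls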
* = called active by the depositor; ? = inconclusive; . = not tested or not shown. Hits are enriched below; roughly 3.6% of the tested compounds scored in any of these assays.

SMILES | HIF act | CSC inhib | SKKanGAS inh | Beta apoptosis | T cruzi inh | PfHsp90 set2
Cc1ccc(-c2nc(CS(=O)CC(=O)NCCN3CCCCCC3)c(C)o2)cc1 (centres undefined) | -1 | -14 | -1 | -5 | 11 | -14
COc1cc(C2NC(=S)NC(c3ccccc3)=C2C(C)=O)cc(Cl)c1OCC(=O)O (centres undefined) | 0 | -15 | -3 | -6 | -15 | 2
Cc1cc(Br)ccc1OCCOCCN1CCCC1 | 0 | 22 | 1 | . | 41 | -8
CCOC(=O)CS(=O)(=O)c1nc(-c2ccccc2)cc(C(F)(F)F)n1 | 1 | 99* | -12 | 96* | -32 | -24
CCOC(=O)c1sc2nc(C)nc(SC(C)C(=O)N(C)c3ccccc3)c2c1C (centres undefined) | . | 9 | . | 1 | . | 20
O=C(N/N=C\c1c(O)ccc2ccccc12)c1ccc(O)cc1 | 34* | 64 | 107* | . | 20 | -2
CCN1CCN(c2ccc(S(=O)(=O)N3CCCCC3)cc2NC(=O)c2cccc(C(F)(F)F)c2)CC1 | -1 | 4 | 2 | -3 | 68* | 16
COc1ccc(C(=O)NC(=S)NNC(=O)c2c(-c3ccccc3)noc2C)cc1OC | -12 | 6 | 91* | 10 | -7 | 22
O=C(OCn1ncc(Cl)c(Cl)c1=O)c1ccccc1Cl | -3 | -50 | 13 | 101* | 58* | 61
O=C1NC(=S)S/C1=C\c1ccc(SCc2ccco2)o1 | . | 14 | . | -2 | . | -25
COc1ccc(NC(=O)c2ccc(S(=O)(=O)N3CC(C)OC(C)C3)cc2)cc1 (centres undefined) | . | -11 | . | 1 | . | 10
O=[N+]([O-])c1ccc(-n2nnnc2-c2ccccc2)c([N+](=O)[O-])c1 | 0 | 63 | -2 | -7 | 62* | 6
CCC(Sc1nc2ccncc2[nH]1)C(=O)Nc1ccc(C)c(Cl)c1 (centres undefined) | 0 | 0 | 2 | 0 | 62* | -6
CN(C)S(=O)(=O)N1CCc2ccc(NC(=O)c3ccc(C(F)(F)F)cc3)cc2C1 | -10 | -11 | -6 | -3 | 2 | -2
CCn1c(CCl)nc2cc(S(=O)(=O)N3CCOCC3)ccc21 | . | -2 | . | -2 | . | .
COc1cc(OC)cc(C(=O)NC(=S)NNC(=O)Cc2cccs2)c1 | 0 | 8 | 70* | -9 | -24 | -12
CC(C)(C)CC(=O)O/N=C(\N)c1ccncc1 | 0 | -12 | -3 | -4 | -5 | -3
N#C/C(=N/Nc1ccc(OC(F)(F)F)cc1)C(N)=S | 0 | 62 | 115* | 88* | -16 | -62
CC(=O)Nc1c(Cl)cc2c(c1Cl)C(=O)c1ccccc1-2 | . | . | . | . | . | 2
COc1ccc2[nH]c(-c3cccc(F)c3)cc(=O)c2c1 | 5 | 76* | 2 | 20 | -10 | .
O=C(COc1ccccc1F)Nc1cc(S(=O)(=O)N2CCOCC2)ccc1N1CCOCC1 | -1 | 13 | 0 | -4 | 11 | -17
CN(C)c1ccc(/C=C2\CCCc3c2nc2ccccc2c3C(=O)O)cc1 | 2 | 13 | -1 | 5 | -15 | 10
Cc1ccc(-n2c(=O)c3sccc3n(Cc3cc(=O)n4cc(Cl)ccc4n3)c2=O)cc1F | -1 | -2 | -2 | -8 | 27 | 16
CC1(NC(=O)CC[N+](C)(C)CCO)CS(=O)(=O)CC1S(=O)(=O)[O-] (centres undefined) | 0 | 5 | 2 | -6 | -3 | .
CSC1SCC2C(=O)N(C)C(C(C)C)C(=O)OCC(NC(=O)c3cnc4ccccc4n3)C(=O)NC(C)C(=O)N(C)C1C(=O)N(C)C(C(C)C)C(=O)OCC(NC(=O)c1cnc3ccccc3n1)C(=O)NC(C)C(=O)N2C (centres undefined) | . | . | . | . | . | -86
SMILES | HIF act | CSC inhib | SKKanGAS inh | Beta apoptosis | T cruzi inh | PfHsp90 set2
Cn1cccc1C1C=C(c2ccc(C(C)(C)C)cc2)Nc2ncnn21 (centres undefined) | -1 | 12 | 28 | 127* | -12 | -23
COc1ccccc1N(CC(=O)N/N=C/c1ccc(SC)cc1)S(C)(=O)=O | 0 | -6 | 3 | -10 | -15 | 3
COc1cccc(C(=O)NCCN2CCN(c3ccccc3)CC2)c1 | 0 | 8 | 5 | -2 | -2 | -1
CCCCSc1ccc(NC(=O)c2cccnc2)cc1 | 1 | 0 | -17 | 100* | 10 | 9
O=C(Nc1nccs1)c1ccc(COc2ccccc2Cl)o1 | 2 | 81* | 0 | -2 | -9 | .
CCOC(=O)c1cnc(SC)nc1Sc1ccccc1Cl | . | -6 | -16 | . | . | -2
CCN(CC)c1nc(NN)nc(Nc2ccc(C)c(Cl)c2)n1 | 0 | 33 | 104* | 30 | 43 | 20
CC1CCN(C(=O)C(=O)c2cn(CC(=O)N3CCCCCC3)c3ccccc23)CC1 | 0 | . | 15 | 5 | 55* | 12
CCN(CC)C(=O)CSc1nnc2nnc3cc(Cl)ccc3n12 | 0 | 18 | 15 | -9 | 59* | -3
O=C(NCc1cccnc1)c1ccc(COc2ccc(Cl)cc2)cc1 | 0 | 29 | -6 | 22 | 0 | -3
O=C1C=CC(=O)N1CCNc1ncc(C(F)(F)F)cc1Cl | 0 | . | 77* | . | 57* | 101*
COc1ccccc1C(=O)N1[C@@H](C(C)C)COc2cc(Br)ccc2S1(=O)=O | . | . | . | . | . | 31
CC1CN=C(c2ccccc2)O1 (centres undefined) | . | . | . | . | . | -20
CCNC(=O)NC(=O)c1csc([N+](=O)[O-])c1 | -1 | -10 | -2 | -4 | 59* | -3
CCN1C(=O)N/C(=C/c2ccc(C)o2)C1=O | 0 | 10 | 9 | -15 | -8 | 9
Cc1nn(-c2ccccc2)c(N2CCCC2)c1C=O | 3 | -13 | -3 | -9 | 12 | -1
Cn1c(=O)c(C(=O)NNC(=O)c2ccccc2Br)c(O)c2ccccc21 | -9 | -1 | 75* | 5 | -3 | 19
CCN(CC)S(=O)(=O)c1cccc(-c2nnc(SCCCC(=O)c3ccccc3)o2)c1 | 1 | -4 | 7 | 10 | 66* | .
Cc1ccccc1-c1nc2ccccc2c(=O)n1/N=C/c1ccccc1[N+](=O)[O-] | ? | -3 | 3 | -13 | 4 | .
CC(C)CSc1nc(N)nc2c1ncn2C1OC(CO)C(O)C1O (centres undefined) | . | . | . | . | . | -23
COc1cccc(/C=C/c2ccc3cccc(O)c3n2)c1 | 3 | 41 | 98* | 50 | ? | 103*
CN(C)CCCN(C(=O)COc1ccc(Cl)cc1)c1nc2cc3c(cc2s1)OCO3 | -3 | -4 | 5 | 114* | 23 | 6
O=C1C(Cl)=C(NCCN2CCCCC2)C(=O)c2ccccc21 | -2 | 107* | 24 | 112* | 67* | -20
CC(C)NC(=O)NC(=O)CSc1nnc(COc2ccccc2F)n1C(C)C1CC2CCC1C2 (centres undefined) | -1 | . | 51* | . | 42 | -10
CCN(CC)C(=O)Oc1ccc(Cl)c2cccnc12 | 0 | -9 | -13 | -1 | -2 | -7
Cn1c(=O)c(C(=O)NNC(=O)c2cccc(Cl)c2)c(O)c2ccccc21 | 0 | 31 | 62* | 66 | 3 | -12
Nc1ccc(-c2ccc(N)cc2C(F)(F)F)c(C(F)(F)F)c1 | 0 | 4 | 60* | -5 | 27 | -12

Screening data: PubChem, Broad Institute
